In ChEMBL document CHEMBL1177816, “Epsilon substituted lysinol derivatives as HIV-1 protease inhibitors” (Bioorg Med Chem Lett, 2010):

How the values were obtained:
[1] = test system: Human immunodeficiency virus 1; test: Antiviral activity against HIV1 3B infected in human MT4 cells assessed as inhibition of viral spread after 3 days by p24 antigen ELISA in presence of 10% fetal bovine serum; format: functional
In short: (§1)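 MT-4 cells kept in RPMI 1640 with 10% heat-inactivated FBS were infected en masse with HIV-1 IIIb at multiplicity 0.01 for 24 h, then washed and plated. Serial twofold inhibitor dilutions were added and cultures ran 3 more days. Spread was read by p24 core antigen ELISA. Line 2 used 10% FBS; line 3 used cells resuspended in 50% normal human serum, giving a serum-adjusted IC95.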

[2] = test system: Human immunodeficiency virus 1; test: Antiviral activity against HIV1 3B infected in human MT4 cells assessed as inhibition of viral spread after 3 days by p24 antigen ELISA in presence of 50% normal human serum; format: functional; in short: as §1
Protease = Protease (Human immunodeficiency virus 1, UniProt Q9YQ12); test: Inhibition of HIV1 protease
Protease, sequence (Q9YQ12 whole entry): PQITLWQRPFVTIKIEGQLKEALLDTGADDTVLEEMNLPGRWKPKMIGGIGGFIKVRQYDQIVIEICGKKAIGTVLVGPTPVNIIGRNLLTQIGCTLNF

[3] = Trough plasma concentration in Beagle dog at 4 mg/kg after 24 hrs; format: ADME, organism-based, Canis lupus familiaris; design: dose 4 mg/kg
In short: (§2)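 Beagle dogs received 4 mg/kg orally in PEG 400. Plasma drug levels (nM) were measured over 24 h, including the 24 h trough, and oral half-life was calculated from the plasma concentration profile.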

[4] = AUC in Beagle dog at 4 mg/kg, po; format: ADME, organism-based, Canis lupus familiaris; design: dose 4 mg/kg, route oral; settings: plasma; in short: as §2
[5] = Half life in Beagle dog at 4 mg/kg, po; format: ADME, organism-based, Canis lupus familiaris; design: dose 4 mg/kg, route oral; settings: in vivo; in short: as §2

IC50 (Protease) [nM]	concentration at 24 h [3] [nM]	AUC [4] [µM·h]	half-life [5] [h]	SMILES	Inhibition of viral spread [1] [nM]	Virucidal [2] [nM]
–	2	0.32	–	COC(=O)N[C@H](C(=O)N[C@@H](C)CCC[C@@H](CO)N(CCC(C)C)S(=O)(=O)c1ccc(N)cc1)C(c1ccccc1)c1ccccc1	6.6	120
0.4	–	–	–	COC(=O)N[C@H](C(=O)N[C@H](C)CCC[C@@H](CO)N(CCC(C)C)S(=O)(=O)c1ccc(N)cc1)C(c1ccccc1)c1ccccc1	98	–
0.016	5.1	1.05	6	CC[C@@H](CCC[C@@H](CO)N(CCC(C)C)S(=O)(=O)c1ccc(N)cc1)NC(=O)[C@@H](NC(=O)OC)C(c1ccccc1)c1ccccc1	10	74
0.1	–	–	–	COC(=O)N[C@H](C(=O)N[C@@H](CCC[C@@H](CO)N(CCC(C)C)S(=O)(=O)c1ccc(N)cc1)C(C)C)C(c1ccccc1)c1ccccc1	37	–
0.013	–	–	–	COC(=O)N[C@H](C(=O)N[C@H](CO)CCC[C@@H](CO)N(CCC(C)C)S(=O)(=O)c1ccc(N)cc1)C(c1ccccc1)c1ccccc1	230	–

Continued, compound first:

SMILES	IC50 (Protease) [nM]	concentration at 24 h [3] [nM]	AUC [4] [µM·h]	half-life [5] [h]	Inhibition of viral spread [1] [nM]	Virucidal [2] [nM]
COC(=O)N[C@H](C(=O)NCCCC[C@@H](CO)N(CCC(C)C)S(=O)(=O)c1ccc(N)cc1)C(c1ccccc1)c1ccccc1	0.03	–	–	–	12	130
CCC[C@@H](CCC[C@@H](CO)N(CCC(C)C)S(=O)(=O)c1ccc(N)cc1)NC(=O)[C@@H](NC(=O)OC)C(c1ccccc1)c1ccccc1	0.1	–	–	–	56	–
COC(=O)N[C@H](C(=O)NCCCC[C@@H](CO)N(CC(C)C)S(=O)(=O)c1ccc(N)cc1)C(c1ccccc1)c1ccccc1 [PPL-100]	0.5	–	–	–	–	–
